ChEMBL document CHEMBL4308835, “Fluorine-Substituted Pyrrolo[2,3- d]Pyrimidine Analogues with Tumor Targeting via Cellular Uptake by Folate Receptor α and the Proton-Coupled Folate Transporter and Inhibition of de Novo Purine Nucleotide Biosynthesis” (J Med Chem, 2018)
pIC50: −log10 of the molar value. The source made the active and inactive calls. No cut-off for these calls is given here.

How the values were obtained:
[1] = Antiproliferative activity in Chinese hamster R2 cells deficient in RFC, PCFT, and FRalpha assessed as reduction in cell growth after 96 hrs by Cell-Titer Blue assay; format: cell-based; conditions: Cricetulus griseus, R2, 96 h
[2] = target: T1, Reduced folate transporter (Homo sapiens) (UniProt P41440); experiment: Inhibition of human RFC2 expressed in human HeLa R1-11 cells assessed as reduction in [3H]MTX uptake at pH 7.2 at 10 uM measured over 2 mins relative to control; format: cell-based
T1 sequence (whole entry): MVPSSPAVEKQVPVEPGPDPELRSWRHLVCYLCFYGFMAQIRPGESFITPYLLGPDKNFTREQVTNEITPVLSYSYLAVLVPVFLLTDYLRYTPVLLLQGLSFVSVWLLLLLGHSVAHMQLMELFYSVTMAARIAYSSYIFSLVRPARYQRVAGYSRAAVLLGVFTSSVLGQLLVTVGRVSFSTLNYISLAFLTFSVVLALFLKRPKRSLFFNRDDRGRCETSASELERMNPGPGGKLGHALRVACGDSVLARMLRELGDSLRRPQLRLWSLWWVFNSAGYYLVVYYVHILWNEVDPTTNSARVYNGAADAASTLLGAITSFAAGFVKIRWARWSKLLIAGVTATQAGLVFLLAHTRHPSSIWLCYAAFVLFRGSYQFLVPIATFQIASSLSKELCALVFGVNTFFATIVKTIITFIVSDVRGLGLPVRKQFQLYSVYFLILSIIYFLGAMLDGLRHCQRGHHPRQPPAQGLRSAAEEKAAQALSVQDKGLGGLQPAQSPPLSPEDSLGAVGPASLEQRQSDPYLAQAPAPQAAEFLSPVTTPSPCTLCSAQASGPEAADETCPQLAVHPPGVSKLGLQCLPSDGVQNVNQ

[3] = target: T2, Proton-coupled folate transporter (Homo sapiens) (UniProt Q96NT5); experiment: Inhibition of human PCFT expressed in Chinese hamster R2/PCFT4 cells assessed as reduction in [3H]MTX uptake at pH 5.5 at 1 to 10 uM measured over 2 mins; format: cell-based
T2 sequence (whole entry): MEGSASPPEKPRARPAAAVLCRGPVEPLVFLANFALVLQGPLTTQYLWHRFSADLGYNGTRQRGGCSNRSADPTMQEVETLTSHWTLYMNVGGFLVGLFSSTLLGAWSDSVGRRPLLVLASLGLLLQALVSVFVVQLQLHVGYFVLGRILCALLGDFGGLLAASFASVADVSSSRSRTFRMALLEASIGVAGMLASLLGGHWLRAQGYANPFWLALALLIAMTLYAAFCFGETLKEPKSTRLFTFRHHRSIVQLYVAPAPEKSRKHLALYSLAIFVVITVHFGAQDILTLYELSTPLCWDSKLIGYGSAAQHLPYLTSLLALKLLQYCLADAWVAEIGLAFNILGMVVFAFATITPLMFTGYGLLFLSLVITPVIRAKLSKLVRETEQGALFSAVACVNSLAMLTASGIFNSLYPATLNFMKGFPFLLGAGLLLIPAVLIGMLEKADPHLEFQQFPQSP

IGROV-1 [4] = experiment: Anticlonogenic activity against human IGROV1 cells incubated for 24 hrs followed by compound wash out and measured after 10 days by methylene blue staining-based assay; format: functional, cell-based
In short: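 IGROV1 cells plated in folate-free RPMI 1640 (pH 7.2), 10% dialyzed FBS, 25 nM LCV. After 24 h adherence, exposed to drug (0–20 μM) for 24 h at pH 6.8 (25 mM PIPES/25 mM HEPES). Washed, then grown drug-free at pH 7.2 (100 mM HEPES) with 25 nM LCV for up to 10 days at 37 °C. Colonies stained with methylene blue and counted electronically. Values normalized to vehicle controls. Triplicate experiments.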

IGROV-1 [5] = experiment: Antiproliferative activity against FRalpha […] human IGROV1 KD10 cells after 96 hrs by Cell-Titer Blue assay; format: functional, cell-based; conditions: IGROV-1, 96 h
IGROV-1 [6] = experiment: Antiproliferative activity against human IGROV1 cells harboring non targeted control shRNA sequence after 96 hrs by Cell-Titer Blue assay; format: functional, cell-based; conditions: IGROV-1, 96 h
A2780 = experiment: Antiproliferative activity against human A2780 cells after 96 hrs by Cell-Titer Blue assay; format: functional, cell-based; conditions: A2780, 96 h
IGROV-1 [7] = experiment: Antiproliferative activity against wild type human IGROV1 cells after 96 hrs by Cell-Titer Blue assay; format: functional, cell-based; conditions: IGROV-1, 96 h
IGROV-1 [8] = experiment: Antitumor activity against human IGROV1 cells xenografted in NCR SCID mouse assessed as median tumor burden at 32 mg/kg, iv treated once daily for 4 days per week for 3 weeks starting from 3 days post implantation and measured at day 60 post last dose (reference value: 108 mg); format: functional
In short: (§1)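 Female ICR SCID mice (10 weeks, ~20 g) kept on folate-deficient diet ad libitum for 14 d before bilateral subcutaneous IGROV1 implantation; a control cohort was fed standard folate-replete chow. 5 mice/group, nonselectively randomized. […] Tumors measured twice weekly, body weights daily. T/C from median tumor burdens.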

IGROV-1 [9] = experiment: Antitumor activity against human IGROV1 cells xenografted in NCR SCID mouse assessed as time for tumor growth delay at 95 mg/kg, iv treated once daily for 4 days per week for 4 weeks starting from 3 days post implantation; format: functional; conditions: in the assay text read “32 mg/kg” for “95 mg/kg”
In short: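 Female ICR SCID mice, 10 weeks old, kept on a folate-deficient diet for 14 days before bilateral subcutaneous IGROV1 implants; a control cohort was fed folate-replete chow. Randomized at 5 mice/group. […] Tumors measured twice weekly; body weights recorded daily.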

[10] = Toxicity in NCR SCID mouse xenografted with human IGROV1 cells at 32 mg/kg, iv treated once daily for 4 days per week for 3 weeks starting from 3 days post implantation; format: organism-based; conditions: in vivo
In short: (§2)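 Female ICR SCID mice on a folate-deficient diet for 14 days before bilateral subcutaneous IGROV1 implants. Randomized at 5 mice/group. […] Body weights recorded daily; tumors measured twice weekly.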

[11] = Toxicity in NCR SCID mouse xenografted with human IGROV1 cells assessed as weight loss median nadir at 32 mg/kg, iv treated once daily for 4 days per week for 3 weeks starting from 3 days post implantation and measured at day 14 post last dose relative to control; format: organism-based; conditions: in vivo; in short: as §1
[12] = Toxicity in NCR SCID mouse xenografted with human IGROV1 cells assessed as weight loss median nadir at 32 mg/kg, iv treated once daily for 4 days per week for 3 weeks starting from 3 days post implantation and measured at day 18 post last dose relative to control; format: organism-based; conditions: in vivo; in short: as §2
[13] = target: T1, Reduced folate transporter (Homo sapiens); experiment: Inhibition of human RFC2 expressed in human HeLa R1-11 cells assessed as reduction in [3H]MTX uptake at pH 7.2 at 1 uM measured over 2 mins relative to control; format: cell-based
[14] = Toxicity in NCR SCID mouse xenografted with human IGROV1 cells assessed as weight loss median nadir at 32 mg/kg, iv treated once daily for 4 days per week for 4 weeks starting from 3 days post implantation and measured after conclusion of therapy; format: organism-based; conditions: in vivo

## Nc1nc2[nH]c(CCCc3ccc(C(=O)N[C@@H](CCC(=O)O)C(=O)O)s3)cc2c(=O)[nH]1
[1]
  pIC50: 6.45
[2]
  inhibition: inactive
[3]
  inhibition: Active
IGROV-1 [4]
  pIC50: 6.57
IGROV-1 [5]
  pIC50: 7.13
IGROV-1 [6]
  pIC50: 8.00
A2780
  pIC50: 7.56
IGROV-1 [7]
  pIC50: 7.78
IGROV-1 [8]
  Activity: 108 mg
IGROV-1 [9]
  Time: 35 days
[10]
  Activity: Non-Toxic
[11]
  Activity: 15.7%
[12]
  Activity: 12.1%
[13]
  inhibition: inactive
[14]
  Activity: Non-Toxic
